# Measured values published in ChEMBL document CHEMBL1157559, “Synthesis and biological evaluation of novel pyrazolyl-2,4-thiazolidinediones as anti-inflammatory and neuroprotective agents” (Bioorg Med Chem, 2010).
# The source made the active and inactive calls. The rule behind the calls is not given here.
# Tests used:
# SH-SY5Y [1] = assay: Neuroprotective activity in human SH-SY5Y cells assessed as inhibition of LPS, IFN-gamma-stimulated THP1 cellular supernatant-induced cytotoxicity after 72 hrs by LDH assay; assay type: functional, cell-based
# In short: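 SH-SY5Y cells plated 24 h, then medium replaced with supernatant from THP-1 cells stimulated with LPS + IFN-γ for 48 h. Compound added directly to the SH-SY5Y cells at the time of transfer. Cell death measured by LDH release after 72 h; 4–6 independent experiments.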
# Rattus norvegicus [2] = assay: Antiinflammatory activity in Wistar albino rat acute inflammatory model assessed as inhibition of formalin-induced paw edema at 20 mg/kg, po administered 1 hr before formalin challenge measured after 1 hr by plethysmometer relative to control; assay type: functional; set-up: scale not given: the % may be the effect or the level left
# In short: (§1)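 Male Wistar rats, 180–200 g, groups of five. Test compound 20 mg/kg po; 1 h later 0.1 mL 2% formalin injected subplantar into left hind paw under light ether anesthesia. Paw volume by water plethysmometer at 0 and 1, 2, 3, 4 h after formalin. % inhibition = (Vt−V0)control minus (Vt−V0)treated, divided by (Vt−V0)control ×100. Mean ± SEM, ANOVA with Student–Newman–Keuls.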
# Rattus norvegicus [3] = assay: Antiinflammatory activity in Wistar albino rat acute inflammatory model assessed as inhibition of formalin-induced paw edema at 20 mg/kg, po administered 1 hr before formalin challenge measured after 2 hrs by plethysmometer relative to control; assay type: functional; set-up: scale not given: the % may be the effect or the level left; in short: as §1
# Rattus norvegicus [4] = assay: Antiinflammatory activity in Wistar albino rat acute inflammatory model assessed as inhibition of formalin-induced paw edema at 20 mg/kg, po administered 1 hr before formalin challenge measured after 3 hrs by plethysmometer relative to control; assay type: functional; set-up: scale not given: the % may be the effect or the level left; in short: as §1
# Rattus norvegicus [5] = assay: Antiinflammatory activity in Wistar albino rat acute inflammatory model assessed as inhibition of formalin-induced paw edema at 20 mg/kg, po administered 1 hr before formalin challenge measured after 4 hrs by plethysmometer relative to control; assay type: functional; set-up: scale not given: the % may be the effect or the level left; in short: as §1
# Rattus norvegicus [6] = assay: Antiinflammatory activity in Wistar albino rat sub-acute inflammatory model assessed as inhibition of formalin-induced paw edema at 20 mg/kg, po administered daily for 7 days by plethysmometer relative to control; assay type: functional; details: 168 h
# In short: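 Rats dosed orally at 20 mg/kg daily for 7 consecutive days. 0.1 mL 2% formalin given subplantar in left hind paw under light ether 1 h after the first oral dose, with a second injection on day 3. Paw edema weight (g) measured on day 8. % inhibition = (control − treated)/control ×100. Groups of five.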
# Rattus norvegicus [7] = assay: Gastrointestinal toxicity in Wistar albino rat assessed as hyperemia at 100 mg/kg/day, po administered twice daily for 3 days; assay type: organism-based; set-up: route oral; details: in vivo, 72 h
# In short: (§2)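 Male rats 180–200 g, groups of five, fasted 12 h with water available. Compounds given orally as two equal doses at 0 and 12 h, 100 mg/kg per day, for three successive days; vehicle control 1% gum acacia. Rats killed 6 h after last dose. Stomach opened along greater curvature, washed with cold saline and inspected under 3× lens for hyperemia, hemorrhage, erosions or ulcers.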
# Rattus norvegicus [8] = assay: Gastrointestinal toxicity in Wistar albino rat assessed as ulceration at 100 mg/kg/day, po administered twice daily for 3 days; assay type: organism-based; set-up: route oral; details: in vivo, 72 h; in short: as §2
# [9] = Acute toxicity in po dosed Swiss albino mouse after 24 hrs; assay type: organism-based; details: in vivo, read-out: ALD50
# In short: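 Four groups of five Swiss albino mice (20–30 g), fasted 24 h beforehand, given compounds orally at graded doses of 0–300 mg/kg. Mortality recorded at each dose level after 24 h to estimate the acute lethal dose (ALD50).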
# Rattus norvegicus [10] = assay: Antiinflammatory activity in po dosed Wistar albino rat acute inflammatory model assessed as inhibition of formalin-induced paw edema administered 1 hr before formalin challenge measured after 3 hrs by plethysmometer; assay type: functional
# In short: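 Rats dosed orally at 5, 10, 20, 40 and 50 mg/kg body weight. Edema volume inhibition measured 3 h after subplantar formalin (2%, 0.1 mL), and ED50 determined from these doses.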
# THP-1 = assay: Inhibition of MCP1 release in human THP1 cells after 24 hrs by ELISA; assay type: functional, cell-based
# In short: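 THP-1 cells pretreated 15 min with compound, then stimulated with LPS 0.5 µg/mL plus IFN-γ 150 U/mL. After 24 h, MCP-1 (ng/mL) measured in cell-free medium by ELISA.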
# SH-SY5Y [11] = assay: Antineurotoxicity in human SH-SY5Y cells assessed as inhibition human THP1 cell supernatant-induced cytotoxicity compound pretreated 24 to 48 hrs to THP1 cells measured after 72 hrs of supernatant addition; assay type: functional, cell-based
# In short: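 THP-1 cells in DMEM-F12 with 5% FBS, pretreated 15 min with compound or DMSO, then stimulated with LPS 0.5 µg/mL plus IFN-γ 150 U/mL for 24 or 48 h. Cell-free supernatant transferred to SH-SY5Y cells plated 24 h earlier. After 72 h, viability by LDH release and MTT. IC50 from curves of at least three independent experiments.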
# HL-60 = assay: Inhibition of phagocyte respiratory burst in human HL60 cells after 6 to 7 days by luminol-induced chemiluminescence; assay type: functional, cell-based
# In short: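 HL-60 cells differentiated 6–7 days in DMEM-F12 with 10% FBS and 1.3% DMSO, washed into serum-free, phenol red-free medium, then held 30 min at 37 °C before compound or DMSO was added. Luminol injected, 7.5 min baseline recorded, then FMLP injected (final 1 µM; luminol 5 mM; DMSO 0.5%). Chemiluminescence recorded 30 min at 37 °C; read-out was area under the curve.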
# [12] = target: T1, Prostaglandin G/H synthase 2 (Homo sapiens) (UniProt P35354); details: at 10 µM
# T1 sequence (whole entry): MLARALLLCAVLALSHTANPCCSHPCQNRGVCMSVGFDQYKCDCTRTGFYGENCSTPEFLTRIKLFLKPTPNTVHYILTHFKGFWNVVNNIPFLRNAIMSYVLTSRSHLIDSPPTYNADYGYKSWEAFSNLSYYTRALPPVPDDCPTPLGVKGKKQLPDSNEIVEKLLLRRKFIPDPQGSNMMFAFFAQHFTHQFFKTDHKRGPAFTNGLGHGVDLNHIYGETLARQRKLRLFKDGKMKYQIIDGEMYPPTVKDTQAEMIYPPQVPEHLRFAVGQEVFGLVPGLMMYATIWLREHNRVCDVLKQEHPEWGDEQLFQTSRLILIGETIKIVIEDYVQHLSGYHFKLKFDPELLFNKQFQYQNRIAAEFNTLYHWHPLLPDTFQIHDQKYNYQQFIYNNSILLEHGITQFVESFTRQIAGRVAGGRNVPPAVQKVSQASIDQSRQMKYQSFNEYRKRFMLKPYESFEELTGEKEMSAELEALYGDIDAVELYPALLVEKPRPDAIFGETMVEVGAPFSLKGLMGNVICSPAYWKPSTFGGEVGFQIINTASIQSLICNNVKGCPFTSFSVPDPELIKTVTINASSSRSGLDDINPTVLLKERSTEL
smiles,measurement,setting,value
O=C1NC(=O)/C(=C/c2cn(-c3ccc([N+](=O)[O-])cc3)nc2-c2ccc(Cl)cc2)S1,inhibition,SH-SY5Y [1],inactive
same,Activity,Rattus norvegicus [2],24%
same,Activity,Rattus norvegicus [3],46%
same,Activity,Rattus norvegicus [4],68%
same,Activity,Rattus norvegicus [5],68%
same,inhibition in vivo at 20 mg/kg,Rattus norvegicus [6],51%
same,Activity,Rattus norvegicus [7],Non-toxic
same,Activity,Rattus norvegicus [8],0%
same,LD50 at 24 h,[9],> 300 mg/kg
same,ED50,Rattus norvegicus [10],15.2 mg/kg
same,inhibition,THP-1,inactive
same,IC50,SH-SY5Y [11],2000 nM
same,IC50,HL-60,1000 nM
same,inhibition,[12],19.4%
